Measured values taken from ChEMBL document CHEMBL4350999, “Enhanced tumor retention of NTSR1-targeted agents by employing a hydrophilic cysteine cathepsin inhibitor” (Eur J Med Chem, 2019).
Calls of active or inactive are those of the source. The rule behind the calls is not given here.

Key:
Procathepsin L [1] = molecular target: T1, Procathepsin L (Homo sapiens, UniProt P07711); assay: Inhibition of human liver cathepsin L assessed as pseudo Michaelis-Menten constant at 10 nM using varying levels of Z-Phe-Arg-AMC as substrate measured every 5 mins for 1 hr by fluorescence assay
Target sequence in this assay (P07711 114-333 limits assumed): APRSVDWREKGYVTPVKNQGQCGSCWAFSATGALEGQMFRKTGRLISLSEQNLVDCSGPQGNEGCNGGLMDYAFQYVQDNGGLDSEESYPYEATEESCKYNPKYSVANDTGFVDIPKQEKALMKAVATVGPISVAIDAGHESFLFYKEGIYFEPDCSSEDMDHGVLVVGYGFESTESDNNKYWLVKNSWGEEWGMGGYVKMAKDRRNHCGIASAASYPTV

[2] = Ratio of drug uptake in SCID mouse xenograted with human HT-29 cells assessed as tumour retention to drug uptake in small intestine of SCID mouse xenografted with human HT-29 cells cotreated with D-lysine at 40 mg/kg measured after 24 hrs using 177Lu labelled compound; assay type: ADME, organism-based, Tumor/Small intestine; details: in vivo
[3] = Drug uptake in bone of SCID mouse xenografted with human HT-29 cells using 177Lu labelled compound at 0.37 MBq/mouse, iv co-treated with D-lysine at 40 mg/kg measured at 24 hrs by gamma counter analysis; assay type: ADME, organism-based, Bone element; details: in vivo
Summary of the method: (§1)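 Female SCID mice bore s.c. HT-29 xenografts (5 × 10^6 cells in Matrigel, about 80 mm3). D-lysine 40 mg/kg was co-injected i.v. with 10 μCi (0.37 MBq) of purified 177Lu-conjugate. Tissues were harvested at 24 h, weighed and gamma-counted, reported as %ID/g; mean ± SD, n = 5.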

[4] = Drug uptake in heart of SCID mouse xenografted with human HT-29 cells using 177Lu labelled compound at 0.37 MBq/mouse, iv co-treated with D-lysine at 40 mg/kg measured at 24 hrs by gamma counter analysis; assay type: ADME, organism-based; details: in vivo; summary of the method: as §1
[5] = Ratio of drug uptake in SCID mouse xenograted with human HT-29 cells assessed as tumour retention to drug uptake in lung of SCID mouse xenografted with human HT-29 cells cotreated with D-lysine at 40 mg/kg measured after 24 hrs using 177Lu labelled compound; assay type: ADME, organism-based, Tumor/Lung; details: in vivo
[6] = Drug uptake in brain of SCID mouse xenografted with human HT-29 cells pretreated for 1 hr with colchicine at 1 mg/kg, ip followed by 177Lu labelled compound at 0.37 MBq/mouse, iv measured at 24 hrs by gamma counter analysis; assay type: ADME, organism-based; details: in vivo
Summary of the method: (§2)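 HT-29 flank xenografts in female SCID mice (5 × 10^6 cells in Matrigel, about 80 mm3). Colchicine 1 mg/kg was given i.p. before a tail-vein injection of 10 μCi (0.37 MBq) of purified 177Lu-conjugate. Tissues were taken at 24 h, weighed and gamma-counted as %ID/g; mean ± SD, n = 5.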

Procathepsin L [7] = molecular target: T1, Procathepsin L; assay: Binding affinity to cathepsin L in human HT-29 cells assessed as intracellular adduct formation at 0.74 MBq incubated for 4 hrs and measured after 24 hrs in presence of DOTA-beta-ala-[N-alpha-Me8, Dmt11, Tle12] NT6-13 using 177Lu labelled compound by SDS-PAGE analysis; assay type: cell-based; design: dose or concentration left out as unconfirmed
Summary of the method: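 HT-29 cells (1 × 10^6/well) incubated 4 h at 37 °C with 177Lu conjugate (20 μCi, 0.74 MBq) in 1 mL medium, with or without E-64 (10 μM) or NTSR1 peptide N1 (20 μM). Cells washed and refed; at set times cells pooled, RIPA-lysed with protease inhibitor. Lysates heated 85 °C 2 min, run on 16% tris-glycine SDS-PAGE, and phosphor autoradiography taken after 72 h exposure.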
Target sequence in this assay (P07711 114-333 limits assumed): as above

[8] = Drug uptake in spleen of SCID mouse xenografted with human HT-29 cells using 177Lu labelled compound at 0.37 MBq/mouse, iv co-treated with D-lysine at 40 mg/kg measured at 24 hrs by gamma counter analysis; assay type: ADME, organism-based; details: in vivo
Summary of the method: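 HT-29 s.c. xenografts in female SCID mice. 177Lu conjugate given i.v. by tail vein at 10 μCi (0.37 MBq)/mouse, co-injected with D-lysine 40 mg/kg. Tissues were taken at 24 h, weighed and gamma counted. Uptake expressed as %ID/g (n = 5, mean ± SD); tumor-to-tissue ratios derived from these values.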

Procathepsin L [9] = molecular target: T1, Procathepsin L; assay: Inhibition of human liver cathepsin L assessed as inhibition constant using Z-Phe-Arg-AMC as substrate measured every 5 mins for 1 hr by fluorescence assay
Summary of the method: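 Human liver cathepsin L in acetate buffer pH 5.5 (340 mM sodium acetate, 60 mM acetic acid, 1 mM EDTA, 3 mM DTT). Biological triplicate.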
Target sequence in this assay (P07711 whole entry): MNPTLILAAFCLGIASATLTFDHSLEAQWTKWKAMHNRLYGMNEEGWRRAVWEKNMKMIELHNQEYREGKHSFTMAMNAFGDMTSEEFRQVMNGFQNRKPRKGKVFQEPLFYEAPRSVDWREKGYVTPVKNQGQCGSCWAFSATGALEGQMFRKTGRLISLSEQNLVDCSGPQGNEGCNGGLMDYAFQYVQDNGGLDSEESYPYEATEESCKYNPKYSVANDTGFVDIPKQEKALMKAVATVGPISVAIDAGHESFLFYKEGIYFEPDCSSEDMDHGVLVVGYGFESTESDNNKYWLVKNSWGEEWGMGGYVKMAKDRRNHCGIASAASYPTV

[10] = Drug uptake in liver of SCID mouse xenografted with human HT-29 cells using 177Lu labelled compound at 0.37 MBq/mouse, iv co-treated with D-lysine at 40 mg/kg measured at 24 hrs by gamma counter analysis; assay type: ADME, organism-based; details: in vivo; summary of the method: as §1
Procathepsin L [11] = molecular target: T1, Procathepsin L; assay: Inhibition of human liver cathepsin L using Z-Phe-Arg-AMC as substrate assessed as second order rate constant measured every 5 mins for 1 hr by fluorescence assay
Summary of the method: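 Human liver cathepsin L in acetate buffer pH 5.5 (340 mM sodium acetate, 60 mM acetic acid, 1 mM EDTA, 3 mM DTT). Conjugate 1–500 nM; Z-Phe-Arg-AMC 100 μM; 37 °C. […] Biological triplicate.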
Target sequence in this assay (P07711 114-333 limits assumed): as the sequence (P07711 114-333 limits assumed) above

[12] = Drug uptake in blood of SCID mouse xenografted with human HT-29 cells pretreated for 1 hr with colchicine at 1 mg/kg, ip followed by 177Lu labelled compound at 0.37 MBq/mouse, iv measured at 24 hrs by gamma counter analysis; assay type: ADME, organism-based; details: in vivo
Summary of the method: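 Female SCID mice bearing s.c. flank HT-29 xenografts (5 × 10^6 cells in Matrigel, ~80 mm3). Given 10 μCi (0.37 MBq) 177Lu conjugate i.v. by tail vein; groups sacrificed at 4, 24, 72 h. Tissues weighed and gamma-counted as %ID/g, excretion as %ID; n = 5, mean ± SD. Blocking arms: colchicine 1 mg/kg i.p. beforehand, or D-lysine 40 mg/kg co-injected.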

[13] = Drug distribution in human HT-29 cells assessed as adduct signals at 24 hrs relative to baseline; assay type: ADME, cell-based; details: ht-29, 24 h
Summary of the method: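 HT-29 cells preloaded 4 h with 177Lu conjugate (0.74 MBq), washed and chased in fresh medium. Lysates taken at 0 and 24 h and run on SDS-PAGE autoradiography; adduct band radioactivity at 24 h expressed relative to the 0 h intensity.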

[14] = Ratio of drug uptake in SCID mouse xenograted with human HT-29 cells assessed as tumour retention to drug uptake in liver of SCID mouse xenografted with human HT-29 cells cotreated with D-lysine at 40 mg/kg measured after 24 hrs using 177Lu labelled compound; assay type: ADME, organism-based, Tumor/Liver; details: in vivo
[15] = Drug retention in kidney of mouse xenografted with human HT-29 cells assessed as reduction in tissue-conjugate adduct formation at 29.6 MBq co-treated with D-lysine at 40 mg/kg measured after 72 hrs using 177Lu labelled compound by SDS-PAGE analysis; assay type: ADME, organism-based; details: in vivo
[16] = Drug uptake in liver of SCID mouse xenografted with human HT-29 cells pretreated for 1 hr with colchicine at 1 mg/kg, ip followed by 177Lu labelled compound at 0.37 MBq/mouse, iv measured at 24 hrs by gamma counter analysis; assay type: ADME, organism-based; details: in vivo; summary of the method: as §2
[17] = Drug uptake in large intestine of SCID mouse xenografted with human HT-29 cells pretreated for 1 hr with colchicine at 1 mg/kg, ip followed by 177Lu labelled compound at 0.37 MBq/mouse, iv measured at 24 hrs by gamma counter analysis; assay type: ADME, organism-based; details: in vivo; summary of the method: as §2
[18] = Drug retention in kidney lysates of mouse xenografted with human HT-29 cells assessed as macromolecule associated radioactivity at 29.6 MBq co-treated with D-lysine measured after 72 hrs using 177Lu labelled compound by gamma conter analysis relative to control; assay type: ADME, tissue-based; details: in vivo

SMILES	K (Procathepsin L [1])	Ratio [2]	Drug uptake [3]	Drug uptake [4]	Ratio [5]	Drug uptake [6]	Activity (Procathepsin L [7])	Drug uptake [8]	Ki (Procathepsin L [9])	Drug uptake [10]	K (Procathepsin L [11])	Drug uptake [12]	Drug uptake [13]	Ratio [14]	Drug uptake [15]	Drug uptake [16]	Drug uptake [17]	Drug uptake [18]
Cc1cc(O)cc(C)c1C[C@H](NC(=O)[C@@H]1CCCN1C(=O)[C@H](CCCNC(=N)N)NC(=O)[C@H](CCCNC(=N)N)N(C)C(=O)[C@@H]1CCCN1C(=O)[C@H](CCCCN)NC(=O)[C@@H](CO)NC(=O)[C@@H](CO)NC(=O)[C@@H](CO)NC(=O)[C@H](Cc1cn(CCNC(=O)[C@H](CCCNC(=N)N)NC(=O)[C@H](CC(C)C)NC(=O)CCC(=O)O)nn1)NC(=O)CN1CCN(CC(=O)O)CCN(CC(=O)O)CCN(CC(=O)O)CC1)C(=O)N[C@H](C(=O)N[C@@H](CC(C)C)C(=O)O)C(C)(C)C	37 µM																	
Cc1cc(O)cc(C)c1C[C@H](NC(=O)[C@@H]1CCCN1C(=O)[C@H](CCCNC(=N)N)NC(=O)[C@H](CCCNC(=N)N)N(C)C(=O)[C@@H]1CCCN1C(=O)[C@H](CCCCN)NC(=O)[C@@H](CO)NC(=O)[C@@H](CO)NC(=O)[C@@H](CO)NC(=O)[C@H](Cc1cn(CCNC(=O)[C@H](CCCNC(=N)N)NC(=O)[C@H](CC(C)C)NC(=O)C2OC2C(=O)O)nn1)NC(=O)CN1CCN(CC(=O)O)CCN(CC(=O)O)CCN(CC(=O)O)CC1)C(=O)N[C@H](C(=O)N[C@@H](CC(C)C)C(=O)O)C(C)(C)C (stereo partly drawn)		4	0.6 % ID/g	0.14 % ID/g	15	0.07 % ID/g	inactive	1.1 % ID/g	76 nM	0.65 % ID/g	24000 M⁻¹ s⁻¹	0.06 % ID/g	55%	9.6	47%	1.4 % ID/g	0.67 % ID/g	80%
